Assay outcomes as filed in PubChem.
H69AR growth 86K = growth inhibitors of human H69AR lung tumor cells | 85,000 tested, 6% active | viability, % at 10 µM | AID 598 | H69AR lung tumor viability, ATP luminescence, 72 h; active compounds read low;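 active means viability at or below 40%; inactive means viability above 40%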;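 further: multidrug resistant small cell line overexpressing MRP-1 efflux transporter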
Fibroblast inh = blocks proliferation of human lung fibroblasts | 85,000 tested, 1.1% active | LL 47 human lung fibroblast viability, ATP luminescence; active compounds read low | viability, % at 10 µM;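 active means viability at or below 50% in the single dose screen; inactive means viability above 50%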;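 further: compound exposure lasted 72 h before the ATP readout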
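Test system: LL 47 human lung fibroblasts / Quantity: 1,150 cells in each well / Medium: IMEM growth medium with 15% fetal bovine serum / Incubation: 72 h compound exposure at 37 °C after overnight plating / Detection: CellTiter-Glo luminescence measuring cellular ATP / Read-out: % viability versus median cells-only luminescence / Benchmarks: cell-only wells, no compound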
ERa SRC1 inh = blocks coactivator binding to human estrogen receptor alpha. P03372. TR-FRET ER-alpha LBD / SRC-1 peptide, estradiol-bound. inhibition, % at 25.6 µM. 86,000 tested, 1.7% active. AID 629; in the data active means inhibition above about 50%
ERb coact inh = blocks coactivator binding to human estrogen receptor beta. Q92731. TR-FRET ER-beta LBD / SRC1-Cy5 peptide binding; receptor agonist-loaded with 1 µM estradiol. inhibition, % at 25.6 µM. 86,000 tested, 1.3% active. AID 633;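 active means compounds whose percent inhibition of the receptor-coactivator binding signal exceeds about 50% in the single-dose screen, limit read from the data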
Target sequence (Q92731 whole entry, looked up, the tested form may be a part): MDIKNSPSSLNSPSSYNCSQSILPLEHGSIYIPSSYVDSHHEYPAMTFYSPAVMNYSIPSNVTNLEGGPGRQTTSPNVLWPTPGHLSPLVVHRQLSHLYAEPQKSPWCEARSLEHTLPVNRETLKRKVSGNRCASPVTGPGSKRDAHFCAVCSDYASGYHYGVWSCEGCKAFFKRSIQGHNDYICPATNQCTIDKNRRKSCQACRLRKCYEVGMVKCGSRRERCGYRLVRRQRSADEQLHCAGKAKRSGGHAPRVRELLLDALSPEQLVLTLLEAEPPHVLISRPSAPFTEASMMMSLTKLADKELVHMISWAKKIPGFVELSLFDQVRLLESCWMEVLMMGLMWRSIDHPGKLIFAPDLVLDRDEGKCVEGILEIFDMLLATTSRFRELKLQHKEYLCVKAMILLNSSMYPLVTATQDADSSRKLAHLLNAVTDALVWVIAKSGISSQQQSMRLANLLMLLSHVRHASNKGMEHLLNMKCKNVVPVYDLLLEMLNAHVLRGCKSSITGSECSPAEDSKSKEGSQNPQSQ
HUVEC prolif 384 = inhibitors of human endothelial cell proliferation | 86,000 tested, 1.1% active | viability, % at 10 µM (by protocol) | AID 648 | HUVEC proliferation, CellTiter-Glo luminescence, 72 h; active compounds read low;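 active means viability at or below 30%; inactive means viability above 30%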
ERa coact pot = enhances coactivator binding to human estrogen receptor alpha; P03372; TR-FRET ERalpha-LBD/SRC-Cy5 coactivator binding, 2 h; 100 = basal binding, no effect; coactivator binding (% of control), % at 25.6 µM; 86,000 tested, 1.3% active; in the data active means activity above about 200%;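 further: binding measured in presence of low estradiol as agonist stimulus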
Large screens that a line does not name were inactive; [ ] = dose if it differs, or a comment. Hits are enriched below; roughly 9.2% of the tested compounds scored in any of these assays.

O=C(CSc1nc2scc(-c3ccco3)c2c(=O)n1-c1ccccc1)NCC1CCCO1 (configuration not stated)	ERa SRC1 inh 62, ERb coact inh 55
Cc1cccc(-n2nnnc2SC(C)C(=O)NCCC2=CCCCC2)c1 (configuration not stated)	H69AR growth 86K 35.0
C/C(=N/NC(=O)c1cccc(C)c1)c1c(O)cc(C)oc1=O	none
CCOC(=O)CSc1nc2cc3c(cc2cc1C#N)OCO3	none
CC(C)NC(=O)CN1C(=O)NC(CCc2ccccc2)C1=O (configuration not stated)	ERa SRC1 inh 61[fluorescence artefact?]
Cc1cc(NC(=O)CSc2nc(C3CC3)nc3sc(C)c(C)c23)no1	H69AR growth 86K 24.5
Cn1c(=O)c2c(nc(NCCCN3CCOCC3)n2Cc2ccc(Cl)cc2)n(C)c1=O	none
CCS(=O)(=O)Nc1cc(-c2nc3cccnc3s2)ccc1C	none
CSc1ccc(S(=O)(=O)Nc2ccc(F)cc2)cc1	ERa SRC1 inh 67.0[fluorescence artefact?]
COc1ccc(CC(=O)Nc2cc(C)ccn2)cc1	none
Cc1ccccc1NC(=O)CSc1nc(N)c(C#N)c(-c2cccs2)c1C#N	H69AR growth 86K 27, ERb coact inh 51[fluorescence artefact?], ERa coact pot 319[fluorescence artefact?]
COCCCNC(=O)c1ccc(Cn2c(=O)c3ccccc3n(Cc3ccccc3C#N)c2=O)cc1	H69AR growth 86K 18.3
O=C1c2ccccc2C(O)(Cc2ccccc2)N1c1ccc2c(c1)OCO2 (configuration not stated)	none
COc1cc(C(=O)N2CCN(c3ccc([N+](=O)[O-])cc3)CC2)ccc1OCc1c(C)noc1C	H69AR growth 86K 38
Cc1cc(C(=O)NCCCN2CCCC2=O)no1	none
CC(NC(=O)C(CC(=O)OC(C)(C)C)NC(=O)OC(C)(C)C)C(N)=O (configuration not stated)	none
CC(=O)Nc1ccc(OCC(O)Cn2cnc3ccccc32)cc1 (configuration not stated)	ERa coact pot 636[fluorescence artefact?]
N#Cc1c(-c2ccc(Br)cc2)nc2n(c1=O)CCCS2	ERa coact pot 239.4
Cc1ccc(CNc2ccc3c(c2)OCO3)c(C)c1	H69AR growth 86K 29.8
CCOc1ccc(NC(=O)CCCc2cc(-c3ccc(OCC)cc3)on2)cc1	ERa coact pot 204
CC(C)(CSc1nncn1N)NS(=O)(=O)c1ccc(Cl)cc1	none
COc1ccccc1N(CN1CCCC1=O)C(=O)COc1ccccc1	none
CC1CCN(C(=O)CSc2nnc(-c3cccnc3)n2C2CCCCC2)CC1	H69AR growth 86K 26 (no result: Fibroblast inh)
CCn1c(Oc2ccc(Oc3ncc(Cl)cc3Cl)cc2)nc2c1c(=O)n(C)c(=O)n2C	none
CCOC(=O)c1sc(NC(=O)c2c(C)nn(Cc3ccccc3)c2C)cc1C	H69AR growth 86K 13.4, ERa coact pot 201.9
Cc1ccc(CNC(=O)c2cc3c(=O)n(C)c4ccccc4c3n2C)cc1	ERa coact pot 290.9[fluorescence artefact?]
COc1ccc(NC(=O)C(CC(C)C)NC(=O)c2ccccc2C)cn1 (configuration not stated)	none (no result: Fibroblast inh)
Cn1c(=O)c2c(nc(SCc3ccccn3)n2C)n(C)c1=O	none
Nc1ccc2nc(-c3ccc(Cl)cc3)[nH]c2c1	H69AR growth 86K 17, ERa SRC1 inh 87[fluorescence artefact?]
CCOC(=O)c1ccc(Nc2ncnc3c2cnn3C)cc1	ERb coact inh 72[fluorescence artefact?]
COc1ccccc1OCc1nc2c3c(-c4ccccc4)c(-c4ccccc4)oc3ncn2n1	H69AR growth 86K 25.3
O=C(Cc1sc(-c2ccccc2)nc1-c1ccccc1)Nc1ccc(Cl)cc1	H69AR growth 86K 20
Cc1cc2oc(=O)cc(COC(=O)c3n[nH]c4ccccc34)c2cc1C	ERa coact pot 338
CC(=O)N(C(C)=O)C1=C(C#N)C2(CCCCC2)Cc2ccccc21	none
Cc1cc(NC(=O)COC(=O)C(Nc2ccc(C(F)(F)F)cc2Cl)C(C)C)no1 (configuration not stated)	HUVEC prolif 384 13
CCOC(=O)CSC1=C(C#N)C(=O)NC(c2ccc(OC)cc2)S1 (configuration not stated)	H69AR growth 86K 2.2
COc1ccc(S(=O)(=O)NC(C(C)C)C(C)C)cc1OC	none
Cc1ccc(NC(=O)N2CCCN(Cc3ccc(F)cc3)C2)cc1C	H69AR growth 86K 28.1 (no result: Fibroblast inh)
CCc1nc(SCC(=O)Nc2cc(C)on2)c2c(C)c(C)sc2n1	ERa coact pot 234.0[fluorescence artefact?]
CC(C)COC(=O)c1cc(-c2ccc(/C=N/n3cnnc3)o2)ccc1Cl	none
O=C1CC(c2ccccc2)C(C(=O)Nc2ccccc2F)N1 (configuration not stated)	none
CCOc1ccc(NS(=O)(=O)c2cc(Cl)ccc2OC)cc1	none
CCc1ccc(N(C)S(=O)(=O)c2ccc3[nH]cc(C(=O)NCCN4CCOCC4)c(=O)c3c2)cc1	none
COc1cccc(-c2nc(N3CCCCC3C)c3ccccc3n2)c1O (configuration not stated)	H69AR growth 86K 38
COc1ccc(C(=O)NCS(=O)(=O)c2ccc(C)cc2)cc1	none
COc1cc(C2C3=C(Nc4ncnn42)c2ccccc2CC3)cc(OC)c1OC (configuration not stated)	H69AR growth 86K 29
CC[C@H]1OC(=O)C[C@@H](O)[C@H](C)[C@@H](O[C@@H]2O[C@H](C)C[C@H](N(C)C)[C@H]2O)[C@@H](CC=O)C[C@@H](C)C(=O)C=C[C@]2(C)O[C@H]2[C@@H]1C	H69AR growth 86K 25, Fibroblast inh 38
CCCN(C(=O)c1cccs1)c1nnc(-c2ccncc2)s1	none
O=C(CSc1ncn[nH]1)Nc1ccc(Br)cc1F	none
OCCSc1nc(-c2cccnc2)nc2ccccc12	none
COc1ccc(NC(=O)CN2CCN(C3c4ccccc4-c4ccccc43)CC2)c(OC)c1	none
COC(=O)c1c(C)n(-c2ccccc2)c2ccc(O)cc12	H69AR growth 86K 19
CCOC(=O)c1ccc(Nc2nc(C(=O)OCC)nc3ccccc23)cc1	H69AR growth 86K 38
COC(=O)Oc1c(Br)c(=O)oc2ccccc12	ERa SRC1 inh 64
COc1ccc(C2NC(=O)c3n[nH]c(C)c32)c(OC)c1 (configuration not stated)	none
CCCCCOC(=O)Cn1c(SCC(=O)Nc2ccccc2)nc2c1c(=O)[nH]c(=O)n2C	H69AR growth 86K 31.5
N#CC(c1nc2ccccc2nc1N1CCCCC1)S(=O)(=O)c1ccc(Cl)cc1 (configuration not stated)	ERa coact pot 231[fluorescence artefact?]
CCNc1nc(NC(C)C)nc(OCC)n1	none
Nc1sccc1C(=O)c1ccccc1	none
